# Rows were chosen to be rich in hits. Some 1.1% of all compounds tested hit in one or more screens of this group.
# Diaphorase act: compounds boosting diaphorase resazurin reduction – biochemical, uHTS, resorufin fluorescence, counter-screen for diaphorase-coupled primary assays, primary screen | Diaphorase/resazurin coupled assay, 16 min; active compounds read high; 1 = vehicle wells, 0 = NADH-free wells | activation factor at 20 µM | hit rate 0.005% among 190,000 | AID 1229, 2008;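 active means diaphorase activity raised at least twofold by the compound at 20 µM; inactive means activation factor below 2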
#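 Material: purified diaphorase enzyme from Clostridium kluyveri; Also added: 0.114 mM NADH and 0.1 mM resazurin, final amounts; Doses: single compound dose of 20 µM, 1% DMSO final; Times: 16 min enzyme reaction, ambient temperature; Detection: resorufin fluorescence, excitation 544 nm, emission 590 nm; Measure: increased resorufin signal from activators or reducing compounds.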
# PMI act satM6P: human PMI activators, high substrate, primary screen, biochemical, fluorescence intensity, near-saturating mannose 6-phosphate. coupled PMI enzyme assay, resazurin fluorescence, 20 min; active compounds read high; 1 = untreated enzyme, 0 = substrate-free blank. Mannose-6-phosphate isomerase (Homo sapiens), P34949. hit rate 0.34% among 190,000. activation factor at 20 µM;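 active means activation factor of 2 or more at 20 µM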
# Target sequence (P34949 whole entry, looked up): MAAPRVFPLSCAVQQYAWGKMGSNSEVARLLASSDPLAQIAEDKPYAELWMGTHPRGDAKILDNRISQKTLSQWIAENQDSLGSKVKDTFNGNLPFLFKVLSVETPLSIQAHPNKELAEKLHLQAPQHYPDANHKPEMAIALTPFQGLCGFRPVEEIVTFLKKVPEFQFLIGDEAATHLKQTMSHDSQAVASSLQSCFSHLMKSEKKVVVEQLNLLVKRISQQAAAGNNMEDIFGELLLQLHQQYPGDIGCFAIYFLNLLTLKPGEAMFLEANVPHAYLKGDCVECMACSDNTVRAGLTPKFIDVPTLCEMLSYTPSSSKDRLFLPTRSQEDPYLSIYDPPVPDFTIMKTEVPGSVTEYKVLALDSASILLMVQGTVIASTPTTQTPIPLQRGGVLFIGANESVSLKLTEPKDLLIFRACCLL
#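 Test system: human PMI in coupled enzyme assay; Input: PMI at 15 ng/mL final; Medium: HEPES buffer, pH 7.4; Schedule: 20 min incubation at room temperature; Technique: resorufin fluorescence at Ex 544/Em 590 nm; Compound: 20 µM single dose; Probe or stimulus: Near-saturating mannose-6-phosphate, 1.0 mM.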
# PMI activator: activators of human PMI, primary screen, biochemical, fluorescence intensity, near-Km mannose 6-phosphate. AID 1214, 2008. purified human PMI, coupled resazurin fluorescence, 20 min; active compounds read high; 1 = vehicle control, 0 substrate-free wells. Mannose-6-phosphate isomerase (Homo sapiens), P34949. hit rate 0.005% among 190,000. activation factor at 20 µM;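 active means activation factor of 2 or more at 20 µM, relative to plate controls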
# Tb hexokinase: Trypanosoma brucei hexokinase 1 inhibitors, primary screen, biochemical, G6PDH-coupled NADH absorbance, MLSCN library. AID 1430, 2008. hit rate 0.11% among 220,000. inhibition, % at 10 µM. hexokinase 1 [Trypanosoma brucei]. recombinant TbHK1, G6PDH-coupled NADH A340;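 active means inhibition of 50% or more in the single-dose primary screen; inactive means inhibition below 50%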
# G6PDH counter: L. mesenteroides G6PDH inhibitors, counter-screen for G6PDH-coupled screening assays, biochemical, Leuconostoc mesenteroides enzyme. glucose-6-phosphate dehydrogenase [Leuconostoc mesenteroides]. hit rate 0.12% among 200,000. inhibition, % at 5 µM. Purified L. mesenteroides G6PDH, diaphorase/resazurin coupled fluorescence, 45 min; in the data active means inhibition above about 50%
# Diaphorase inh: diaphorase inhibitors and chemical oxidizers, primary screen, counter-screen for diaphorase-coupled primary assays, biochemical, uHTS, resorufin fluorescence; diaphorase resazurin-to-resorufin fluorescence, NADH, 16 min; bacterial (C. kluyveri) enzyme, not human; inhibition, % at 20 µM; hit rate 0.69% among 190,000;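 active means primary screen inhibition at 20 µM above a set limit, cut at about 50% in these data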;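 further: plate controls were DMSO with full reaction for no effect and wells lacking NADH for full effect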
#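 System: Bacterial diaphorase enzyme (C. kluyveri) | Incubation: 16-min room-temperature incubation before reading | Benchmarks: No-NADH positive control and DMSO neutral control | Measured by: Resorufin fluorescence 544/590 nm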
# * = called active by the depositor; . = no result shown.
SMILES,Diaphorase act,PMI act satM6P,PMI activator,Tb hexokinase,G6PDH counter,Diaphorase inh
CC(C)(C)NC(=O)NCC1CCCC1NC(=O)NC(C)(C)C (configuration not stated),.,.,.,-7,.,.
COc1cccc(C(=O)COC(=O)c2ccc(NC(C)=O)cc2)c1,0.9,0.9,0.9,33,4,10
Oc1ccc(/C=N/Nc2nc(N3CCCC3)nc(N3CCCC3)n2)cc1O,0.3,0.7,0.4,-30,28,72*
COc1ccc(-c2cc3nc(-c4ccccc4)cc(N4CCCC(O)C4)n3n2)cc1 (configuration not stated),0.7,0.9,0.9,-26,17,26
Cc1c(-n2c(=S)[nH]c3ccccc3c2=O)c(=O)n(-c2ccccc2)n1C,0.9,1.1,1,0,-5,10
COc1ccc(O)c(CNc2ccccc2F)c1,0.9,0.8,0.9,0,4,14
Cc1cccc(-n2c(=S)[nH]c3c(oc4ccccc43)c2=O)c1,0.4,0.9,1,23,-2,64*
COC(=O)c1ccc(-c2ccc(C(c3c(C)[nH][nH]c3=O)c3c(C)[nH][nH]c3=O)o2)cc1,0.3,1,0.5,-11,24,68*
NC(=O)C1CCN(C(=O)COc2ccc(Nc3ccccc3)cc2)CC1,.,.,.,-4,.,.
C=CCOc1c(/C=N\NC(N)=O)cccc1OC,.,.,.,-6,.,.
COc1cccc(OC)c1OCCCN1CCOCC1,0.5,1,0.9,3,8,53*
S=c1[nH]ncn1/N=C/c1ccccc1,0.4,1,1,38,1,60*
CC(=O)Nc1cccc(OCCCNC(=O)C2CCC2)c1,.,.,.,-6,.,.
C=C1N(C)c2cc([N+](=O)[O-])c(N)cc2C1(C)C,0.3,0.2,0.1,-7,44,75*
Cn1c(=O)n(C)c2cc(S(=O)(=O)N3CCOCC3)ccc21,0.9,1,0.9,-1,-7,7
CCC(=O)NC(c1ccc(C)cc1)c1cc([N+](=O)[O-])c2cccnc2c1O (configuration not stated),0.7,0.5,0.9,14,37,29
O=[N+]([O-])c1cc(Cl)c(O)c2ncccc12,0.6,0.7,0.5,9,59*,41
S=c1nc(-c2ccccc2)oc2c1CCCC2,0.3,0.9,1,-23,3,65*
CCc1cccc(NC(=O)c2ccc3c(=O)n4c(nc3c2)CCCCC4)c1,.,.,.,-7,.,.
O=C1OC(Nc2ccc3ncccc3c2)c2ccccc21 (configuration not stated),0.4,0.4,0.4,-18,28,56*
O=C(NC1CCS(=O)(=O)C1)/C(=C/c1ccco1)NC(=O)c1ccccc1 (configuration not stated),0.5,1,1.1,-12,2,55*
Clc1nc(Cl)nc(NCCC2=CCCCC2)n1,1,1.3,1.4,9,7,2
CC(/C=N/NC(=O)c1cnccn1)=C\c1ccco1,.,.,.,-39,.,.
O=c1[nH]c(Nc2ccccc2)cc2ccccc12,0.9,0.5,0.9,-4,55*,10
C=CCn1c(C)c(C(C)=O)c(N2CCCC2)nc1=S,0.4,0.8,0.9,-1,4,56*
CN(C)C(CNC(=S)Nc1cccc(Cl)c1)c1cccnc1 (configuration not stated),0.9,1,1,-7,-5,7
CSC(=NCc1cccnc1)NS(=O)(=O)c1cccs1,0.3,0.7,0.6,2,2,74*
CC1CC2(CC(C)(C(=O)CSc3n[nH]c(-c4ccccc4Cl)n3)OC2=O)C(=O)O1 (configuration not stated),0.9,1.3,1,9,16,8

# Screening data from PubChem BioAssay.
